# Measurements collected from several papers.
# Lines come from different studies, so protocols differ.
# Target: Non-receptor tyrosine-protein kinase TNK1 (TNK1, Homo sapiens, UniProt Q13470)
# Sequence (Q13470 1-666, as in one of the studies): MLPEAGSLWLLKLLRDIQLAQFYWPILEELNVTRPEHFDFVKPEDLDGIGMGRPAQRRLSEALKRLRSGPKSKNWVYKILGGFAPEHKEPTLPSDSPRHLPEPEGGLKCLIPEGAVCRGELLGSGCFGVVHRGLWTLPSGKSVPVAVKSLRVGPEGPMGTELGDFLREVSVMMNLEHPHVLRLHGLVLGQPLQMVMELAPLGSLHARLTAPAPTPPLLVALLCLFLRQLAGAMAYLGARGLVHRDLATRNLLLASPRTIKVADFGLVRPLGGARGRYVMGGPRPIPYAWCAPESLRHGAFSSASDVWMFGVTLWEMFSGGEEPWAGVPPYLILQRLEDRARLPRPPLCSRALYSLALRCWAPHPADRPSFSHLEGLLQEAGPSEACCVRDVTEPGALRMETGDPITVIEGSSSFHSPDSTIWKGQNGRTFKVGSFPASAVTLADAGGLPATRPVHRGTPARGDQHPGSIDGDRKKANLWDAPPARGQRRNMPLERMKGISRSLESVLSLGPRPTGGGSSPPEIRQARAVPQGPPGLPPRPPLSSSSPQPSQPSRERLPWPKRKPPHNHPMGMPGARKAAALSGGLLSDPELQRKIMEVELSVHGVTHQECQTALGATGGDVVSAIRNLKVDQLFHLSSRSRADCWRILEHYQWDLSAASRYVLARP
Structure (SMILES),effect on,action,technique,concentration,quantity,result
Cc1ccc(C(=O)Nc2ccc(CN3CCN(C)CC3)c(C(F)(F)F)c2)cc1C#Cc1cnc2cccnn12,enzyme activity,inhibitor,,23.5 nM,remaining activity,13%
c1nc2c(Nc3ccc4c(c3)OCCO4)nc(Nc3ccc4c(c3)OCCO4)nc2[nH]1,enzyme activity,inhibitor,,10 µM,activity vs control,14%
CC/C(=N\NC(=O)NCc1cccc(O)c1)c1ccc(O)c(C)c1O,enzyme activity,inhibitor,,0.1 µM,inhibition,-1.1%
Cc1sc(C(=O)NC2COC2)cc1-n1cc(NC(=O)Nc2c(F)cccc2Cl)cn1,enzyme activity,inhibitor,,10 µM,remaining activity,105%
CC(=O)N1CCC(c2ccc(C(=O)NC(=N)N)cc2C(F)(F)F)CC1,cell-free assay,,competition with immobilised ligand,1 µM,remaining binding,89%
CC(C)(C)c1nc2c(s1)c1nc(N)ncc1c1ccc(NS(=O)(=O)c3c(F)cccc3F)c(F)c12,enzyme activity,inhibitor,radiometric,1 µM,remaining activity,82%
CCOC(=O)c1cc2cc(-c3cc(C(=O)NCc4ccc(C(=O)O)cc4)nn3C)ccc2[nH]1,cell-free assay,,competition with immobilised ligand,0.1 µM,remaining binding,88%
CC(C)(O)[C@H]1CC[C@H](Nc2ccc3ncc(-c4cccc(C(F)(F)F)c4)n3n2)CC1,enzyme activity,inhibitor,,1 µM,remaining activity,52.4%
O=C(Nc1cnn(-c2csc(C(=O)NC3COC3)c2)c1)Nc1ccccc1Cl,enzyme activity,inhibitor,,5 µM,remaining activity,100%
Nc1ncnc2occ(-c3ccc(NC(=O)Nc4cc(C(F)(F)F)ccc4F)cc3)c12,cell-free assay,inhibitor,,20 µM,remaining signal,6.8%
